The text below walks through data of ChEMBL document CHEMBL1152304, “Alteration of the bis-tetrahydrofuran core stereochemistries in asimicin can affect the cytotoxicity” (J Med Chem, 2008).

The test system of assay [1] is L1210. As to the kind of experiment: Cytotoxicity against mouse L1210 cells at 30 ug by disk diffusion assay. Format: functional. The procedure, abridged:
(§1)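 15 µL of sample dried overnight on 6.5 mm filter disk. Disk placed near edge of 60 mm dish of cells plated in soft agar, incubated 7-10 days. Zone of inhibition measured from disk edge to start of normal-sized colony formation, disk diameter taken as 200 units. Overly toxic samples diluted 1:4 or 1:10 and retested.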

Assay [2] concerns L1210. As to the kind of experiment: Cytotoxicity against mouse L1210 cells at 3 ug by disk diffusion assay. Format: functional. The procedure, abridged:
as §1

Assay [3] concerns L1210. As to the kind of experiment: Cytotoxicity against mouse L1210 cells at 0.3 ug by disk diffusion assay. Format: functional. The procedure, abridged: as §1
The subject of assay [4] is MC-38. The assay is described as follows: Cytotoxicity against mouse Colon 38 cells at 30 ug by disk diffusion assay. Format: functional. The method in brief: as §1
For assay [5], the system named is MC-38. As to the kind of experiment: Cytotoxicity against mouse Colon 38 cells at 3 ug by disk diffusion assay. In kind it is functional. The procedure, abridged: as §1
Assay [6] relates to MC-38. The assay is described as follows: Cytotoxicity against mouse Colon 38 cells at 0.3 ug by disk diffusion assay. Format: functional. The procedure, abridged: as §1
The test system of assay [7] is HCT-116. The assay is described as follows: Cytotoxicity against human HCT116 cells at 30 ug by disk diffusion assay. Format: functional. The procedure, abridged:
as §1

The nature of assay [8]: Cytotoxicity against human H125M cells at 30 ug by disk diffusion assay. In kind it is functional. The method in brief: as §1
The test system of assay [9] is CCRF-CEM. As to the kind of experiment: Cytotoxicity against human CEM cells at 30 ug by disk diffusion assay. Format: functional. The procedure, abridged: as §1
Assay [10] in a line: Cytotoxicity against human CFU-GM cells at 30 ug by disk diffusion assay. In kind it is functional. The procedure, abridged: as §1
Assay [11] can be described thus: Cytotoxicity against human CFU-GM cells at 3 ug by disk diffusion assay. In kind it is functional. The method in brief:
as §1

Assay [12] in a line: Cytotoxicity against human CFU-GM cells at 0.3 ug by disk diffusion assay. In kind it is functional. The method in brief:
as §1

Assay [13] is described as follows: Inhibition of bovine heart mitochondrial complex1 activity. Details: species or system Bos taurus. The procedure, abridged:
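Bovine heart submitochondrial particles, 15 µg/mL, in 0.25 M sucrose, 1 mM MgCl2, 50 mM phosphate pH 7.5. Inhibitor added at various concentrations and equilibrated 5 min. Reaction started with 150 µM NADH and followed spectrophotometrically at 340 nm. IC50 derived.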

Assay [14] has as its system L1210. The assay is described as follows: Cytotoxicity against mouse L1210 cells at 60 ug by disk diffusion assay. Format: functional. The procedure, abridged: as §1
The test system of assay [15] is L1210. As to the kind of experiment: Cytotoxicity against mouse L1210 cells at 15 ug by disk diffusion assay. In kind it is functional. The method in brief: as §1
The test system of assay [16] is L1210. As to the kind of experiment: Cytotoxicity against mouse L1210 cells at 3.75 ug by disk diffusion assay. Format: functional. The procedure, abridged: as §1
The subject of assay [17] is MC-38. As to the kind of experiment: Cytotoxicity against mouse Colon 38 cells at 15 ug by disk diffusion assay. In kind it is functional. The procedure, abridged: as §1
For assay [18], the system named is MC-38. The assay is described as follows: Cytotoxicity against mouse Colon 38 cells at 3.75 ug by disk diffusion assay. Format: functional. The procedure, abridged:
as §1

Assay [19] deals with HCT-116. The assay is described as follows: Cytotoxicity against human HCT116 cells at 60 ug by disk diffusion assay. Format: functional. The procedure, abridged: as §1
The nature of assay [20]: Cytotoxicity against human H125M cells at 60 ug by disk diffusion assay. Format: functional. The method in brief: as §1
The subject of assay [21] is CCRF-CEM. As to the kind of experiment: Cytotoxicity against human CEM cells at 60 ug by disk diffusion assay. In kind it is functional. The method in brief:
as §1

Assay [22] in a line: Cytotoxicity against human CFU-GM cells at 60 ug by disk diffusion assay. In kind it is functional. The method in brief:
as §1

Assay [23] is described as follows: Cytotoxicity against human CFU-GM cells at 15 ug by disk diffusion assay. Format: functional. The method in brief: as §1
A short description of assay [24]: Cytotoxicity against human CFU-GM cells at 3.75 ug by disk diffusion assay. Format: functional. The procedure, abridged:
as §1

The subject of assay [25] is MC-38. The assay is described as follows: Cytotoxicity against mouse Colon 38 cells at 60 ug by disk diffusion assay. In kind it is functional. The method in brief: as §1
Assay [26] relates to HCT-116. As to the kind of experiment: Cytotoxicity against human HCT116 cells. In kind it is functional, cell-based.

Structures are written as SMILES.

On to `CCCCCCCCCC[C@@H](O)[C@@H]1CC[C@@H]([C@@H]2CC[C@H]([C@H](O)CCCCCCCCCC[C@@H](O)CC3=C[C@H](C)OC3=O)O2)O1`, for which the “inhibition zone (IZ)” value was 250 Zone units with L1210 [1]; 150 Zone units in the assay with L1210 [2]; 50 Zone units with L1210 [3]; 750 Zone units in the assay on MC-38 [4]; 750 Zone units with MC-38 [5]; 500 Zone units in the assay with MC-38 [6]. For the same compound, the “inhibition zone (IZ)” value with HCT-116 [7] worked out at 600 Zone units; in [8] it was 600 Zone units; in the assay with CCRF-CEM [9], 200 Zone units; in assay [10] it was 650 Zone units; in assay [11], 550 Zone units; in [12], 500 Zone units. Moreover, the IC50 in [13] was determined as 3 nM.
With `CCCCCCCCCC[C@@H](O)[C@H]1CC[C@@H]([C@@H]2CC[C@@H]([C@H](O)CCCCCCCCCC[C@@H](O)CC3=C[C@H](C)OC3=O)O2)O1`, the “inhibition zone (IZ)” value with L1210 [1] was 300 Zone units; in the assay with L1210 [2], 200 Zone units; in the assay with L1210 [3], 100 Zone units; with MC-38 [4], 850 Zone units; in the assay on MC-38 [5] it was 700 Zone units; in the assay on MC-38 [6], 450 Zone units. Also, the “inhibition zone (IZ)” value with HCT-116 [7] turned out to be 500 Zone units; in assay [8], 500 Zone units; in the assay on CCRF-CEM [9] it was 200 Zone units; in [10], 650 Zone units; in assay [11], 550 Zone units; in assay [12] it was 450 Zone units. Moreover, in [13], half-maximal inhibition (IC50) was put at 2 nM.
For the compound `CCCCCCCCCC[C@@H](O)[C@H]1CC[C@@H]([C@@H]2CC[C@H]([C@@H](O)CCCCCCCCCC[C@@H](O)CC3=C[C@H](C)OC3=O)O2)O1`, the “inhibition zone (IZ)” value came to 200 Zone units in the assay on L1210 [14]; 300 Zone units in the assay on L1210 [15]; 150 Zone units in the assay on L1210 [16]; 800 Zone units in the assay on MC-38 [17]; 650 Zone units in the assay with MC-38 [18]; 550 Zone units in the assay with HCT-116 [19]. Further, the “inhibition zone (IZ)” value in [20] came to 500 Zone units; in the assay with CCRF-CEM [21], 150 Zone units; in assay [22], 350 Zone units; in [23] it was 250 Zone units; in assay [24] it was 100 Zone units; with MC-38 [25], 600 Zone units. The IC50 in assay [13] came out at 2.5 nM; with HCT-116 [26] it was 5.6 nM.
As for `C[C@H]1C=C(C[C@H](O)CCCCCCCCCC[C@@H](O)[C@H]2CC[C@H]([C@H]3CC[C@H]([C@H](O)CCCCCCCCCCO)O3)O2)C(=O)O1`, the “inhibition zone (IZ)” value with L1210 [1] turned out to be 200 Zone units; with L1210 [2], 100 Zone units; with L1210 [3], 50 Zone units; in the assay on MC-38 [4], 800 Zone units; in the assay with MC-38 [5], 600 Zone units; with MC-38 [6], 450 Zone units. The “inhibition zone (IZ)” value in the assay with HCT-116 [7] is 600 Zone units; in assay [8] it was 500 Zone units; in the assay with CCRF-CEM [9], 150 Zone units; in assay [10], 650 Zone units; in assay [11], 550 Zone units; in [12], 450 Zone units.
As for `CCCCCCCCCC[C@@H](O)[C@H]1CC[C@H]([C@H]2CC[C@H]([C@@H](O)CCCCCCCCCC[C@@H](O)CC3=C[C@H](C)OC3=O)O2)O1`, the “inhibition zone (IZ)” value in the assay with L1210 [14] was 400 Zone units; in the assay with L1210 [15], 400 Zone units; in the assay on L1210 [16] it was 50 Zone units; with MC-38 [17] it was 750 Zone units; with MC-38 [18], 650 Zone units; in the assay with HCT-116 [19], 600 Zone units. Besides, the “inhibition zone (IZ)” value in assay [20] worked out at 250 Zone units; in the assay on CCRF-CEM [21], 100 Zone units; in [22], 600 Zone units; in [23] it was 100 Zone units; in assay [24], 0 Zone units; in the assay on MC-38 [25] it was 800 Zone units. Besides, the IC50 in assay [13] turned out to be 3.3 nM; in the assay on HCT-116 [26], 27 nM.
